Assay results: ChEMBL document CHEMBL1144191, “Synthesis and evaluation of a spiro-isobenzofuranone class of histamine H3 receptor inverse agonists” (Bioorg Med Chem Lett, 2008)

Experiments:
[1] = molecular target: Histamine H3 receptor (Homo sapiens, UniProt Q9Y5N1); experiment: Inverse agonist activity at human cloned histamine H3 receptor assessed as inhibition of (R)-alpha-methylhistamine-induced [35S]GTPgammaS binding; assay type: functional
Summary of the method: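 [35S]GTPγS binding assay in membranes isolated from cells transfected with cloned human H3 receptors.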

[2] = Half life in Sprague-Dawley rat at 1 mg/kg, iv; assay type: ADME, organism-based; parameters: dose 1 mg/kg, route intravenous; conditions: in vivo
Summary of the method: (§1)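 Sprague-Dawley rats, n = 3, mean values reported; dosed iv at 1 mg/kg or orally at 3 mg/kg. Parameters derived from the plasma profile: half-life, Vdss, plasma clearance (iv), Tmax, Cmax and oral bioavailability (po).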

[3] = Bioavailability in Sprague-Dawley rat at 3 mg/kg, po; assay type: ADME, organism-based; conditions: in vivo; summary of the method: as §1
[4] = Plasma clearance in Sprague-Dawley rat at 1 mg/kg, iv; assay type: ADME, organism-based; parameters: dose 1 mg/kg, route intravenous; summary of the method: as §1
[5] = Drug concentration in Sprague-Dawley rat cerebrospinal fluid at 10 mg/kg, po after 2 hrs; assay type: ADME, organism-based; parameters: dose 10 mg/kg, route oral; conditions: read-out: Drug uptake
Summary of the method: (§2)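 SD rats, n = 3 (mean), dosed orally at 10 mg/kg. Plasma, brain and cerebrospinal fluid levels measured at 2 h post-dose; brain expressed as nmol/g, plasma and CSF as µM.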

[6] = Tmax in Sprague-Dawley rat at 3 mg/kg, po; assay type: ADME, organism-based; parameters: dose 3 mg/kg, route oral; conditions: in vivo; summary of the method: as §1
[7] = molecular target: Histamine H2 receptor (Homo sapiens, UniProt P25021); experiment: Inhibition of histamine H2 receptor
[8] = molecular target: Histamine H4 receptor (Homo sapiens, UniProt Q9H3N8); experiment: Inhibition of histamine H4 receptor
[9] = Cmax in Sprague-Dawley rat at 3 mg/kg, po; assay type: ADME, organism-based; parameters: dose 3 mg/kg, route oral; conditions: in vivo; summary of the method: as §1
[10] = system: Brain; experiment: Drug concentration in Sprague-Dawley rat brain at 10 mg/kg, po after 2 hrs; assay type: ADME, organism-based; parameters: dose 10 mg/kg, route oral; conditions: in vivo; summary of the method: as §2
[11] = Metabolic stability in cryopreserved rat hepatocytes assessed as hepatic clearance by serum incubation method; assay type: ADME, cell-based, Liver, Hepatocyte
Summary of the method: (§3)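 Hepatic clearance estimated by the serum incubation method in human and rat hepatocytes, expressed as mL/min/kg.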

[12] = Metabolic stability in cryopreserved human hepatocytes assessed as hepatic clearance by serum incubation method; assay type: ADME, cell-based, Liver, Hepatocyte; summary of the method: as §3
[13] = Plasma concentration in Sprague-Dawley rat at 10 mg/kg, po after 2 hrs; assay type: ADME, organism-based; parameters: dose 10 mg/kg, route oral; conditions: read-out: Drug uptake; summary of the method: as §2
[14] = Half life in Sprague-Dawley rat at 3 mg/kg, po; assay type: ADME, organism-based; parameters: dose 3 mg/kg, route oral; conditions: in vivo; summary of the method: as §1
[15] = Volume of distribution at steady state in Sprague-Dawley rat at 1 mg/kg, iv; assay type: ADME, organism-based; parameters: dose 1 mg/kg, route intravenous; conditions: in vivo, read-out: Vdss; summary of the method: as §1
[16] = molecular target: Histamine H1 receptor (Homo sapiens, UniProt P35367); experiment: Inhibition of histamine H1 receptor
[17] = molecular target: Voltage-gated inwardly rectifying potassium channel KCNH2 (Homo sapiens, UniProt Q12809); experiment: Displacement of [35S]N-[(4R)-1'-[(2R)-6-cyano-1,2,3,4-tetrahydro-2-naphthalenyl]-3,4-dihydro-4-hydroxyspiro[2H-1-benzopyran-2,4'-piperidin]-6-yl]methanesulfonamide from human ERG in HEK293 cells; assay type: cell-based
[18] = system: LLC-PK1; experiment: Ratio of permeability from basolateral to apical over apical to basolateral side of pig LLC-PK1 cells transfected with mouse MDR1a by P-gp transport assay; assay type: ADME, cell-based, Sus scrofa
Summary of the method: (§4)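 Transcellular transport measured across LLC-PK1 cell monolayers transfected with human MDR1 or mouse mdr1a. Ratio computed as (B-to-A)/(A-to-B) permeability; mean of n ≥ 3. Ratio above 3.0 taken to indicate a P-gp substrate.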

[19] = system: LLC-PK1; experiment: Ratio of permeability from basolateral to apical over apical to basolateral side of pig LLC-PK1 cells transfected with human MDR1 by P-gp transport assay; assay type: ADME, cell-based, Sus scrofa; summary of the method: as §4
[20] = system: Brain; experiment: Drug concentration in Sprague-Dawley rat brain at 1 mg/kg, iv after 10 mins; assay type: ADME, organism-based; parameters: dose 1 mg/kg, route intravenous; conditions: in vivo
Summary of the method: (§5)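 SD rats, n = 3 (mean), dosed iv at 1 mg/kg. Plasma, brain and CSF levels measured 10 min after dosing; brain expressed as nmol/g, plasma and CSF as µM.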

[21] = Plasma concentration in Sprague-Dawley rat at 1 mg/kg, iv after 10 mins; assay type: ADME, organism-based; parameters: dose 1 mg/kg, route intravenous; conditions: read-out: Drug uptake; summary of the method: as §5
[22] = Drug concentration in Sprague-Dawley rat cerebrospinal fluid at 1 mg/kg, iv after 10 mins; assay type: ADME, organism-based; parameters: dose 1 mg/kg, route intravenous; conditions: read-out: Drug uptake; summary of the method: as §5

Chain of Histamine H3 receptor (Q9Y5N1 whole entry): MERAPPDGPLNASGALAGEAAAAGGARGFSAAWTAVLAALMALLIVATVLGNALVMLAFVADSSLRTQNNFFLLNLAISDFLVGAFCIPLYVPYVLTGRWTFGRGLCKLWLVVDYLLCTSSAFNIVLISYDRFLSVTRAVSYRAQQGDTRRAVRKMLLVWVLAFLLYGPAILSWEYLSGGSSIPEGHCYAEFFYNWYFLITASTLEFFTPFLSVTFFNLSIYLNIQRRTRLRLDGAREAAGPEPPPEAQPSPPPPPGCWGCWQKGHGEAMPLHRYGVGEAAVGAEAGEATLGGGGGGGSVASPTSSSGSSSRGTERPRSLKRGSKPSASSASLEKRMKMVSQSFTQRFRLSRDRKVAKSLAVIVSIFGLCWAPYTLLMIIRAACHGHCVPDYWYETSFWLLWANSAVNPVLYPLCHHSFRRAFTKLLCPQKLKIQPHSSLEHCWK
Chain of Histamine H1 receptor (P35367 whole entry): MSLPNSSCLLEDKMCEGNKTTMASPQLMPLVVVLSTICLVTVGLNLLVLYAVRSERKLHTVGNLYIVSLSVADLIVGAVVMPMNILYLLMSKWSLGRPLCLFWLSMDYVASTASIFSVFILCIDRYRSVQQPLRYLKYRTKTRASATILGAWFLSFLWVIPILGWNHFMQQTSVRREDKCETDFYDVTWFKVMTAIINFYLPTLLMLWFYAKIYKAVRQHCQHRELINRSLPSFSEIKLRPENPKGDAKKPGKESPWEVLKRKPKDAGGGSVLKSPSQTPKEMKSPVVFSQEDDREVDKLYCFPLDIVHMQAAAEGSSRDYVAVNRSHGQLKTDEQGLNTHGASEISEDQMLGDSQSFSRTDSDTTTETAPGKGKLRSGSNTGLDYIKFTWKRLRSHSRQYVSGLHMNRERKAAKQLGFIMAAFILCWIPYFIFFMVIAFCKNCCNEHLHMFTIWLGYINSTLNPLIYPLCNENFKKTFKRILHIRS
Chain of Histamine H2 receptor (P25021 whole entry): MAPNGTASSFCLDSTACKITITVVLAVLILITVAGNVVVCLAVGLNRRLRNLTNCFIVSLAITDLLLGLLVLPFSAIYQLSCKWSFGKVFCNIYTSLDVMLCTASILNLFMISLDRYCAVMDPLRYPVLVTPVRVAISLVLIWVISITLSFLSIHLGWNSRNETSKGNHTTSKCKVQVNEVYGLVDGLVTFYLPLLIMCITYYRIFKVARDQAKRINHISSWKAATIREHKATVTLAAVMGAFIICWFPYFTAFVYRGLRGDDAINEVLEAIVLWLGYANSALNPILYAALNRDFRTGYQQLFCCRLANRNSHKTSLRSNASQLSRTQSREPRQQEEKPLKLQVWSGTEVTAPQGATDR
Chain of Histamine H4 receptor (Q9H3N8 whole entry): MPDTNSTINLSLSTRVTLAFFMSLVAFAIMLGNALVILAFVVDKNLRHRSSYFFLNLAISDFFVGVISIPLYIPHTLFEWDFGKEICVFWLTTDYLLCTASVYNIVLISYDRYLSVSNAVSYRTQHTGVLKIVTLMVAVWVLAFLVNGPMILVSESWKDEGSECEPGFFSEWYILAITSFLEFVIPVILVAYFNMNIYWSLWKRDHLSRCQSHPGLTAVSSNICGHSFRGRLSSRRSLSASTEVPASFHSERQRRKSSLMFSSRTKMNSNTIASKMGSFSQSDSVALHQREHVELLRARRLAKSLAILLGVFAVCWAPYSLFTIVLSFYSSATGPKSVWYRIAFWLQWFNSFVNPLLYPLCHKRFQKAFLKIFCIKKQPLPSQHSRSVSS
Chain of Voltage-gated inwardly rectifying potassium channel KCNH2 (Q12809 whole entry): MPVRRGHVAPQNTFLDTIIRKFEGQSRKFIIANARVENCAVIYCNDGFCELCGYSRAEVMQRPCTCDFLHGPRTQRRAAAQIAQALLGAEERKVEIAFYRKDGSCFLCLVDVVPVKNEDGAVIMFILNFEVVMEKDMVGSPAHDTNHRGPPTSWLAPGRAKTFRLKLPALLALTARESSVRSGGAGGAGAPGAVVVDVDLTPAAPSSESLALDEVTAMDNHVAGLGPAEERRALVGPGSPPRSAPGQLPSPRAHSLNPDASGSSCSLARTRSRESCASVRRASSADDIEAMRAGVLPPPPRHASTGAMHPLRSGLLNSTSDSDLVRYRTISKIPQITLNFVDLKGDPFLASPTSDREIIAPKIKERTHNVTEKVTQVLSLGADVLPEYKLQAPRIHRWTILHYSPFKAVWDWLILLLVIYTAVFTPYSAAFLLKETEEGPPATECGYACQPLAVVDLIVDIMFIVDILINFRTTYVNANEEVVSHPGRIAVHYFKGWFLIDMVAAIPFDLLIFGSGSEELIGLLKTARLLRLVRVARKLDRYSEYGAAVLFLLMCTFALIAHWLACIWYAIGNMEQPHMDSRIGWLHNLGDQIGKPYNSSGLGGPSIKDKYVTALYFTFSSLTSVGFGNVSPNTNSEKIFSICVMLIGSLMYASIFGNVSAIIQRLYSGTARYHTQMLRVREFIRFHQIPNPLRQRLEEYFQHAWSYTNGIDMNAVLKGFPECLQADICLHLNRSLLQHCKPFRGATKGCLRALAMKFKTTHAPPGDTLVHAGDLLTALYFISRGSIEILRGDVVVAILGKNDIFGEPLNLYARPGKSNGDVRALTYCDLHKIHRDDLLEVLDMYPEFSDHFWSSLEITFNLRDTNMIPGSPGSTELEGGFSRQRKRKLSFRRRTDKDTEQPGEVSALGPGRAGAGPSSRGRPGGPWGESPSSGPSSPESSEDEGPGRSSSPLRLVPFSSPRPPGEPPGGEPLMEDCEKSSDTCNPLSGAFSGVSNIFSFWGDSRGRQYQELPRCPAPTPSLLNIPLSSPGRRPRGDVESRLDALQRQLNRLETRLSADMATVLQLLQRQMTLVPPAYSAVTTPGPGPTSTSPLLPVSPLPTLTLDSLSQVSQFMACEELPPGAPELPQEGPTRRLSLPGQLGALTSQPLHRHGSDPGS

Row | Structure (SMILES) | IC50 [1] | other results
1 | CN(CCN1CCCCC1)C(=O)N1CCC(C#N)(c2ccccc2)CC1 | 267 nM | –
2 | CN(CCN1CCCCC1)C(=O)N1CCC2(CC1)OC(=O)c1ccccc12 | 21 nM | –
3 | CN(CCN1CCCCC1)C(=O)N1CCC2(CC1)OCc1ccccc12 | 387 nM | –
4 | COc1cccc2c1[C@]1(CC[C@@H](C(=O)N(C)CCN3CCCCC3)CC1)OC2=O | 3.6 nM | –
5 | CN(CCN1CCCCC1)C(=O)N1CCC(Cc2ccccc2)CC1 | 393 nM | –
6 | CN(CCN1CCCCC1)C(=O)N1CCN(c2ccccc2Cl)CC1 | > 1000 nM | –
7 | CN(CCN1CCCCC1)C(=O)N1CCN(c2cccc(Cl)c2)CC1 | 297 nM | –
8 | CN(CCN1CCCCC1)C(=O)N1CCC2(CC1)Cc1ccccc1C(=O)O2 | 380 nM | –
9 | CN(CCN1CCCCC1)C(=O)N1CCC(c2cccc3ccccc23)CC1 | 343 nM | –
10 | CN(CCN1CCCCC1)C(=O)N1CCC(c2ccccc2)CC1 | 893 nM | –
11 | CN(CCN1CCCCC1)C(=O)N1CCC(O)(c2ccccc2)CC1 | > 1000 nM | –
12 | CN(CCN1CCCCC1)C(=O)N1CCN(c2ccccc2)CC1 | 506 nM | –
13 | CN(CCN1CCCCC1)C(=O)N1CCN(c2ccc(Cl)cc2)CC1 | 160 nM | –
14 | CN(CCN1CCCCC1)C(=O)N1CCC(C(C)(C)C)CC1 | > 1000 nM | –
15 | CN(CCN1CCCCC1)C(=O)N1CCC2(CC1)NC(=O)c1ccccc1N2 | 560 nM | –
16 | CN(CCN1CCCCC1)C(=O)N1CCC(c2ccc3ccccc3c2)CC1 | 110 nM | –
17 | CN(CCN1CCCCC1)C(=O)N1CCC2(CC1)CC(=O)c1ccccc1O2 | 68 nM | –
18 | CN(CCN1CCCCC1)C(=O)N1CCC2(CC1)c1ccccc1C(=O)N2C | 45 nM | –
19 | CN(CCN1CCCCC1)C(=O)N1CCC2(CC1)Cc1ccccc1C2 | 530 nM | –
20 | CN(CCN1CCCCC1)C(=O)N1CCc2ccccc2C1 | 680 nM | –
21 | CN(CCN1CCCCC1)C(=O)N1CCC2(CC1)NC(=O)c1ccccc12 | 53 nM | –
22 | CN(CCN1CCCCC1)C(=O)N1CCC(C(=O)c2ccccc2)CC1 | 237 nM | –
23 | COc1ccc2c(c1)[C@]1(CC[C@@H](C(=O)N(C)CCN3CCCCC3)CC1)OC2=O | 18 nM | –
24 | COc1ccc2c(c1)C(=O)O[C@]21CC[C@H](C(=O)N(C)CCN2CCCCC2)CC1 | 0.54 nM | half-life [2]: 84 min; bioavailability [3]: 7%; clearance [4]: 74 mL/min/kg; concentration at 2 h [5]: 58 nM; Tmax [6]: 18 min; IC50 [7]: > 10 µM; IC50 [8]: > 10 µM; Cmax [9]: 60 nM; Drug uptake [10]: 0.48 nmol/g; CLhep predicted [11]: 54 mL/min/kg; CLhep predicted [12]: 18 mL/min/kg; concentration at 2 h [13]: 270 nM; half-life [14]: 84 min; Vd [15]: 7.2 L/kg; IC50 [16]: > 10 µM
25 | CN(CCN1CCCCC1)C(=O)[C@H]1CC[C@@]2(CC1)OC(=O)c1ccccc12 | 0.72 nM | clearance [4]: 97 mL/min/kg; IC50 [17]: > 10 µM; IC50 [7]: > 10 µM; Ratio [18]: 2; IC50 [8]: > 10 µM; Ratio [19]: 1.2; CLhep predicted [11]: 59 mL/min/kg; CLhep predicted [12]: 18 mL/min/kg; Drug uptake [20]: 2.4 nmol/g; concentration at 10 min [21]: 1500 nM; IC50 [16]: > 10 µM; concentration at 10 min [22]: 370 nM
26 | CN(CCN1CCCCC1)C(=O)N1CCC2(CC1)CC(=O)c1ccccc12 | 43 nM | –
27 | CN(CCN1CCCCC1)C(=O)N1CCC2(CC1)NC(=O)Cc1ccccc12 | 783 nM | –
28 | CN(CCN1CCCCC1)C(=O)N1CCC2(CC1)OC(=O)Nc1ccccc12 | > 1000 nM | –
29 | CN(CCN1CCCCC1)C(=O)N1CCC(c2ccccc2)(c2ccccc2)CC1 | 98 nM | –
